Experimental data taken from ChEMBL document CHEMBL4613251, “Meliponamycins: Antimicrobials from Stingless Bee-Associated Streptomyces sp” (J Nat Prod, 2020).

Columns and labels:
THP-1 = assay: Cytotoxicity against human THP1 cells assessed as reduction in cell viability after 120 hrs by alamar blue assay; format: cell-based; conditions: THP-1, 120 h
Method in brief: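 THP-1 cells were seeded at 2 × 10^4/well in RPMI-1640 + 10% FCS with 20 ng/mL PMA and differentiated for 72 h (37 °C, 5% CO2). Serial 2-fold dilutions from 10 mM DMSO stocks were added for 120 h. Alamar Blue was then added for 3 h, and fluorescence was read at ex 536 / em 588 nm as % of untreated control. n = 2 biological replicates; doxorubicin control.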

Paenibacillus larvae = assay: Antibacterial activity against Paenibacillus larvae ATCC 9545 assessed as reduction in microbial growth by CLSI based broth microdilution method; format: functional
Method in brief: (§1)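 MIC by broth microdilution following CLSI guidelines; strains propagated in ISP-2 medium. Compounds added from a 0.125 mg/mL DMSO stock, highest final concentration 6.9 μg/mL, then serial 2-fold dilutions with DMSO diluted alongside. Tetracycline served as positive control for both strains.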

Staphylococcus aureus = assay: Antibacterial activity against Staphylococcus aureus INCAS0039 assessed as reduction in microbial growth by CLSI based broth microdilution method; format: functional; method in brief: as §1
Leishmania infantum = assay: Antileishmanial activity against intracellular amastigote stage of Leishmania infantum MHOM/MA/67/ITMAP-263 infected in THP1 cells after 120 hrs by giemsa-staining based inverted microscopic mehod; format: functional, organism-based; conditions: MHOM/MA/67/ITMAP-263, THP-1, 120 h
Method in brief: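 THP-1 monocytes seeded at 2 × 10^4/well and differentiated to macrophages with 20 ng/mL PMA for 72 h (37 °C, 5% CO2). They were then infected with late-stage promastigotes (2 × 10^5/well; promastigotes grown in M199 + 10% FCS, 28 °C). Extracellular parasites were removed after 24 h, and 2-fold serial dilutions from 10 mM DMSO stocks were added for 120 h. Cells were methanol-fixed and Giemsa-stained, and amastigotes per macrophage were counted microscopically as % of untreated control. IC50 from a variable-slope fit; n = 2 biological replicates; miltefosine control.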

## COc1cccc2c1C(=O)c1c(O)c3c(c(O)c1C2=O)C[C@@](O)(C(=O)CO)C[C@@H]3O[C@H]1C[C@H](N)[C@H](O)[C@H](C)O1 [DOXORUBICIN]
THP-1
  IC50: 1800 nM

## CN(C)[C@@H]1C(O)=C(C(N)=O)C(=O)[C@@]2(O)C(O)=C3C(=O)c4c(O)cccc4[C@@](C)(O)[C@H]3C[C@@H]12 [TETRACYCLINE]
Paenibacillus larvae
  MIC: 7.76 µM
Staphylococcus aureus
  MIC: 0.05 µg/mL

## CCCCCCCCCCCCCCCCOP(=O)([O-])OCC[N+](C)(C)C [MILTEFOSINE]
Leishmania infantum
  IC50: 2400 nM
